Data published in ChEMBL document CHEMBL1122622, “Carbocyclic analogues of xylofuranosylpurine nucleosides. Synthesis and antitumor activity” (J Med Chem, 1984).

What was measured:
Mus musculus [1] = test: Compound was evaluated for the in vivo antitumor activity against P388 leukemia cells after injecting the compound intraperitoneally at a dose of 1 mg/kg in mice; assay type: functional; details: route intraperitoneal
In short: (§1)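 BDF1 male mice, eight per group, implanted ip with 10⁶ P388 leukemia cells. Drug given ip in 0.5 mL saline. Schedules varied between groups; the 100 mg/kg/day regimen was dosed qd 1-9.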

Mus musculus [2] = test: Compound was evaluated for the in vivo antitumor activity against P388 leukemia cells after injecting the compound intraperitoneally at a dose of 2 mg/kg in mice (treatment schedule 1-9 days); assay type: functional; details: route intraperitoneal; in short: as §1
Mus musculus [3] = test: (§2) Compound was evaluated for the in vivo antitumor activity against P388 leukemia cells after injecting the compound intraperitoneally at a dose of 5 mg/kg in mice; assay type: functional; details: route intraperitoneal; in short: as §1
Mus musculus [4] = test: Compound was evaluated for the in vivo antitumor activity against P388 leukemia cells after injecting the compound intraperitoneally at a dose of 50 mg/kg in mice; assay type: functional; details: route intraperitoneal; in short: as §1
Mus musculus [5] = test: as §2; assay type: functional; details: route intraperitoneal; in short: as §1; remark: listed apart in the source
Mus musculus [6] = test: Compound was evaluated for the in vivo antitumor activity against p388 leukemia cells after injecting the compound intraperitoneally at a dose of 2 mg/kg in mice; assay type: functional; details: route intraperitoneal; in short: as §1
Mus musculus [7] = test: Compound was evaluated for the in vivo antitumor activity against p388 leukemia cells after injecting the compound intraperitoneally at a dose of 5 mg/kg in mice; assay type: functional; details: route intraperitoneal; in short: as §1
Mus musculus [8] = organism: Mus musculus; test: Effective dose by 50% was evaluated; assay type: functional
In short: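 P388 mouse lymphoid leukemia cells were grown in culture in the presence of the compound, and the concentration giving 50% effect on growth was taken as the ED₅₀.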

[9] = target: Adenosine deaminase (Bos taurus) (UniProt P56658); test: Compound was evaluated for competitive inhibition of adenosine deaminase and expressed as Ki
Sequence of Adenosine deaminase (Bos taurus) (P56658 whole entry, looked up): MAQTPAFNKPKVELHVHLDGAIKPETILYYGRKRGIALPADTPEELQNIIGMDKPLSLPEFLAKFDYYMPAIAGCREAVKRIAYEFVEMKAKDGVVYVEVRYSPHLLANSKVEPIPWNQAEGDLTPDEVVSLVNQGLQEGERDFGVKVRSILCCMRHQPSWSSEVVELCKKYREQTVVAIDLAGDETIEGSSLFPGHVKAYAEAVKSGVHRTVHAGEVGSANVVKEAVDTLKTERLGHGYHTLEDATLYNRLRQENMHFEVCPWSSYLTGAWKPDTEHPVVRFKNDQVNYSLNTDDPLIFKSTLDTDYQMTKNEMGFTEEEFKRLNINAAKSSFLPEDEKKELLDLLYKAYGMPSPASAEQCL

**Q.** Which results are given for Nc1ncnc2c1nnn2C1CC(CO)C(O)C1O (configuration not stated)?
**A.** Survival time (Mus musculus [1]): 13.9 days; T/C (Mus musculus [1]): 128%; Survival time (Mus musculus [2]): 16.1 days; Survival time (Mus musculus [3]): 18.4 days; Survival time (Mus musculus [4]): 19.5 days; T/C (Mus musculus [4]): 226%; Survival time (Mus musculus [5]): 17.9 days; T/C (Mus musculus [5]): 175%; T/C (Mus musculus [6]): 149%; T/C (Mus musculus [7]): 173%

**Q.** How did the ED50 (Mus musculus [8]) turn out when Nc1ncnc2c1ncn2[C@@H]1C[C@H](CO)[C@@H](O)[C@H]1O [ARISTEROMYCIN] was run?
**A.** Its ED50 is 67 µM.

**Q.** What about the Ki [9] of the same molecule?
**A.** Its Ki is 9.9 µM.
